The values below come from ChEMBL document CHEMBL4118152, “Discovery of Potent and Selective Periphery-Restricted Quinazoline Inhibitors of the Cyclic Nucleotide Phosphodiesterase PDE1” (J Med Chem, 2018).

Assay [1] concerns the target Dual specificity calcium/calmodulin-dependent 3',5'-cyclic nucleotide phosphodiesterase 1B (Homo sapiens, UniProt Q01064). Nature of the assay: Inhibition of full length recombinant human PDE1B1 using 3',5'-[3H]cAMP as substrate after 30 mins by scintillation proximity assay. Put shortly:
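Enzymes were human except PDE6A, which was bovine. Each was assayed with cAMP or cGMP substrate, as appropriate to the enzyme, at concentrations below 1/3 of Km. IC50 values are mean ± SEM from n = 3 or more.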
For orientation: In a scintillation proximity assay essentially only radioactivity close to the scintillant gives light.

The target of assay [2] is Dual specificity calcium/calmodulin-dependent 3',5'-cyclic nucleotide phosphodiesterase 1A (Homo sapiens, UniProt P54750). Put plainly: Inhibition of full length recombinant human PDE1A using 3',5'-[3H]cAMP as substrate after 30 mins by scintillation proximity assay. Summed up: (§1)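 Human recombinant enzymes; substrate held below 1/3 of Km. IC50 reported as mean ± SEM of at least 3 determinations.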

In assay [3] the target is T1, Dual specificity calcium/calmodulin-dependent 3',5'-cyclic nucleotide phosphodiesterase 1C (Homo sapiens, UniProt Q14123). Nature of the assay: Inhibition of full length recombinant human PDE1C using 3',5'-[3H]cAMP as substrate after 30 mins by scintillation proximity assay. Summed up:
as §1

Assay [4] deals with T2, cGMP-specific 3',5'-cyclic phosphodiesterase (Homo sapiens, UniProt O76074). Put plainly: Inhibition of PDE5A in soluble protein extracts of human myocardium assessed as Ca2+/calmodulin stimulated substrate hydrolysis using 3',5'-[3H]cAMP as substrate relative to control. Conditions: concentration not given here. Put shortly: (§2)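 Soluble protein extracts from human left ventricle, test agent 1.0 µM, [3H]cAMP or [3H]cGMP substrate at 0.1 µM. Total activity was measured with CaCl2 plus exogenous calmodulin, and a parallel reaction was run with the Ca2+ chelator EGTA. Ca2+/calmodulin-dependent activity is total minus the EGTA activity; inhibition is given relative to control.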

Assay [5] has as its target T2, cGMP-specific 3',5'-cyclic phosphodiesterase. Nature of the assay: Inhibition of PDE5A in soluble protein extracts of human myocardium assessed as Ca2+/calmodulin stimulated substrate hydrolysis using 3',5'-[3H]cGMP as substrate relative to control. Conditions: concentration not given here. Summed up: as §2
For assay [6], the target named is T1, Dual specificity calcium/calmodulin-dependent 3',5'-cyclic nucleotide phosphodiesterase 1C. Nature of the assay: Inhibition of recombinant C-terminal FLAG tagged human PDE1C expressed in HEK293 cells using 3',5'-[3H]cGMP as substrate.
For assay [7] the target is unchanged. Put plainly: Inhibition of recombinant C-terminal FLAG tagged human PDE1C expressed in HEK293 cells using 3',5'-[3H]cAMP as substrate.
In assay [8] the target is T3, cGMP-inhibited 3',5'-cyclic phosphodiesterase 3A (Homo sapiens, UniProt Q14432). Put plainly: Inhibition of PDE3A in soluble protein extracts of human myocardium using 3',5'-[3H]cGMP as substrate at 1 uM relative to control.
For assay [9], the target named is T3, cGMP-inhibited 3',5'-cyclic phosphodiesterase 3A. Nature of the assay: Inhibition of PDE3A in soluble protein extracts of human myocardium using 3',5'-[3H]cAMP as substrate at 1 uM relative to control.
For assay [10] the target is unchanged. Put plainly: Inhibition of PDE3A in soluble protein extracts of human myocardium assessed as Ca2+/calmodulin stimulated substrate hydrolysis using 3',5'-[3H]cAMP as substrate relative to control. The following applies: concentration not given here. Summed up:
as §2

Assay [11] has the same target. Put plainly: Inhibition of PDE3A in soluble protein extracts of human myocardium assessed as Ca2+/calmodulin stimulated substrate hydrolysis using 3',5'-[3H]cGMP as substrate relative to control. The following applies: concentration not given here. Put shortly:
as §2

Assay [12] shares this target. Nature of the assay: Inhibition of recombinant human PDE3A expressed in HEK293 cells using 3',5'-[3H]cGMP as substrate. Summed up: (§3)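 Recombinant enzymes were assayed for hydrolysis of cAMP or cGMP, with substrate at 0.1 µM. The inhibitor was tested at 1.0 µM.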
The target in assay [13] is T2, cGMP-specific 3',5'-cyclic phosphodiesterase. Nature of the assay: Inhibition of PDE5A in soluble protein extracts of human myocardium using 3',5'-[3H]cGMP as substrate at 1 uM relative to control.
The target is the same in assay [14]. Nature of the assay: Inhibition of recombinant human PDE5 expressed in HEK293 cells using 3',5'-[3H]cGMP as substrate at 1 uM. Summed up:
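Recombinant enzymes were tested at 1.0 µM inhibitor with cAMP or cGMP substrate at 0.1 µM. Read-out is hydrolytic activity relative to control.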

For assay [15] the target is unchanged. Put plainly: Inhibition of PDE5A in soluble protein extracts of human myocardium using 3',5'-[3H]cAMP as substrate at 1 uM relative to control.
The target in assay [16] is T3, cGMP-inhibited 3',5'-cyclic phosphodiesterase 3A. Nature of the assay: Inhibition of recombinant human PDE3A expressed in HEK293 cells using 3',5'-[3H]cAMP as substrate. Put shortly:
as §3

The target of assay [17] is T2, cGMP-specific 3',5'-cyclic phosphodiesterase. Nature of the assay: Inhibition of recombinant human PDE5A expressed in HEK293 cells using 3',5'-[3H]cGMP as substrate. Summed up: as §3
For assay [18], the system named is HEK293. Put plainly: Inhibition of recombinant human PDE3 expressed in HEK293 cells using 3',5'-[3H]cAMP as substrate at 1 uM. Put shortly: as §3

The IC50 is the concentration that inhibits the measured activity by half. Broadly, the inhibition is the change of the read-out against control, counted positive when it falls.

Active and inactive are the calls of the source. No cut-off for these calls is given here.

Sequence of Dual specificity calcium/calmodulin-dependent 3',5'-cyclic nucleotide phosphodiesterase 1B (Q01064 whole entry): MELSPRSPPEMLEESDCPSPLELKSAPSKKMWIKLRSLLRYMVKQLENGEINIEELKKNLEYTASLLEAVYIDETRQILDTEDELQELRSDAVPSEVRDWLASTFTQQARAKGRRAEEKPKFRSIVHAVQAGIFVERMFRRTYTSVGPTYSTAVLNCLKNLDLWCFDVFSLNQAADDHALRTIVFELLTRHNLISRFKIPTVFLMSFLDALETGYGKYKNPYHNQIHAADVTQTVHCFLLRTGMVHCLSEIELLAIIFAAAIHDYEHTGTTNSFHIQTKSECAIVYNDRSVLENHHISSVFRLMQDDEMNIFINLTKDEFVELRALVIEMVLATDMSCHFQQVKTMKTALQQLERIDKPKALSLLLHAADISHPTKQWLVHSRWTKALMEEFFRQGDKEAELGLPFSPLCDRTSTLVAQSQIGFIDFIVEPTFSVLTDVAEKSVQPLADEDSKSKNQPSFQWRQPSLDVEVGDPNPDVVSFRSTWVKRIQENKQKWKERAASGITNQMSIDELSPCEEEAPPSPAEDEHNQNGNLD
T1 sequence (Q14123 whole entry): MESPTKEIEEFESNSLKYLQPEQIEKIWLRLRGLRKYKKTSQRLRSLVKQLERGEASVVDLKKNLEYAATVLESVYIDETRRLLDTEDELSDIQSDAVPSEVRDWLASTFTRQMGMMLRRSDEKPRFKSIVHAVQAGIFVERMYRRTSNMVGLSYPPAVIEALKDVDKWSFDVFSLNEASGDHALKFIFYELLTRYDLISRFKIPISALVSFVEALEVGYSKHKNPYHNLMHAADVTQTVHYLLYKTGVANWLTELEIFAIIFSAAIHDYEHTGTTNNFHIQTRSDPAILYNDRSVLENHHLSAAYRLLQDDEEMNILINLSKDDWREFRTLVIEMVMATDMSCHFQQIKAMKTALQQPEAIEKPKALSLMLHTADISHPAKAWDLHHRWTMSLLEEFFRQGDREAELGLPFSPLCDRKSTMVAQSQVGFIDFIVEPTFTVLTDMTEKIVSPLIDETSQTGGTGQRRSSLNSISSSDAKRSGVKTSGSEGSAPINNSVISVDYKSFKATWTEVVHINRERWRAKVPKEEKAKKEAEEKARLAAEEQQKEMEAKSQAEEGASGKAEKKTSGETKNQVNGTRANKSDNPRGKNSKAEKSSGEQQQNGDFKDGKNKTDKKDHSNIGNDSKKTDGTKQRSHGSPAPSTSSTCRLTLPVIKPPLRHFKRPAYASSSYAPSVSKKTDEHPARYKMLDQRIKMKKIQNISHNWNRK
T3 sequence (Q14432 whole entry): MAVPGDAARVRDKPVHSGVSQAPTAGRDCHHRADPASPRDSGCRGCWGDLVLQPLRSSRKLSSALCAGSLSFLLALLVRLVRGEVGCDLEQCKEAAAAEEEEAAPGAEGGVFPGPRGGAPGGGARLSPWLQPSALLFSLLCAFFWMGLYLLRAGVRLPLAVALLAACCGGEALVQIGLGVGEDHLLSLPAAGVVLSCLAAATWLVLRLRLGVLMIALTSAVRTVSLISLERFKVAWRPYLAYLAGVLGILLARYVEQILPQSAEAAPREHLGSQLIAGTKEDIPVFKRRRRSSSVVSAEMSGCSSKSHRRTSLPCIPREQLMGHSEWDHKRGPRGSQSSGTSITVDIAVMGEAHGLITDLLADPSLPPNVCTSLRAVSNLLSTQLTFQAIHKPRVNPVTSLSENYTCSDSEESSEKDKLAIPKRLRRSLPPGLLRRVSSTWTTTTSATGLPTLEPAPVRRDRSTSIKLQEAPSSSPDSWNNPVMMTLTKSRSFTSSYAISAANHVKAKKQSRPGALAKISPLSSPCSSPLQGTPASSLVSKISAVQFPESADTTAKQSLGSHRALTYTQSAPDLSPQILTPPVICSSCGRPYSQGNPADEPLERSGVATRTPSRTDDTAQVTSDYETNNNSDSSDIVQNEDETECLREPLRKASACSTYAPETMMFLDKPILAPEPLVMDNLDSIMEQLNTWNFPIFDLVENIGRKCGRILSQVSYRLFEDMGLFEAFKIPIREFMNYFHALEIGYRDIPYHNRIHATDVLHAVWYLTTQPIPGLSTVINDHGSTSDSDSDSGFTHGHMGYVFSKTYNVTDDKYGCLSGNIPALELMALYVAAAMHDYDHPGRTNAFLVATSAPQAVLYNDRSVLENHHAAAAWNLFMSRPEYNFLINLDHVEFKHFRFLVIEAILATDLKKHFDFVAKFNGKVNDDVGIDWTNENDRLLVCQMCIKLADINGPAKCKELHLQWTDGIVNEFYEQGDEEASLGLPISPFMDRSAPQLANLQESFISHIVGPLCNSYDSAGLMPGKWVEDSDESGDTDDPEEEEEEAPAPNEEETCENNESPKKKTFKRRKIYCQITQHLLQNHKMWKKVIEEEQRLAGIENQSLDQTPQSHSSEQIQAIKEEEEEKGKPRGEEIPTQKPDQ
Sequence of Dual specificity calcium/calmodulin-dependent 3',5'-cyclic nucleotide phosphodiesterase 1A (P54750 whole entry): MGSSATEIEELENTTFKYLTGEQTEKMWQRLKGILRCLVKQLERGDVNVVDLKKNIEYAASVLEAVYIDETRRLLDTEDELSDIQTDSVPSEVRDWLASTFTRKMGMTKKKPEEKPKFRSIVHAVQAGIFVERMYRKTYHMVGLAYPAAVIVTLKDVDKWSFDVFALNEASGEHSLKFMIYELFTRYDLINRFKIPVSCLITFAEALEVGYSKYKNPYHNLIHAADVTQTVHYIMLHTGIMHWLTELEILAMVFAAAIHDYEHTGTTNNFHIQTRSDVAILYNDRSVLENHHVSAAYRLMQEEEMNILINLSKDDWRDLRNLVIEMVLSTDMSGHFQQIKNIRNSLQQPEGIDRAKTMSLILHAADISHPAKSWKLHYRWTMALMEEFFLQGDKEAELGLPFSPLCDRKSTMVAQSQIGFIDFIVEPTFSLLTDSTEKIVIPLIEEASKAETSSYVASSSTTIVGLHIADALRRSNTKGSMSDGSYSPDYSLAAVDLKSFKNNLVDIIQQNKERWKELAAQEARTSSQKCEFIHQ

With `COc1cc2c(NC(C)Cc3cc(C)n[nH]3)ncnc2c(OC)c1OC` (racemic), the IC50 in [1] stood at 27 nM.
For `COc1ccc2c(N[C@H](C)Cc3cc(C)[nH]n3)ncnc2c1OC`, the IC50 in [2] stood at 777 nM; in [3], 579 nM; in [1], 596 nM.
Consider `COc1ccc2c(NC(C)Cc3cc(C)[nH]n3)ncnc2c1OC` (racemic), for which the inhibition in assay [4] was 90%; in [5] it was 90%; in [8], 80%; in [9], 76%; in assay [10] it was 90%; in assay [11] it was 90%. Moreover, the figures for the inhibition in [13] and in assay [15] were 80% and 76%, respectively. In addition, the IC50 in assay [6] turned out to be 110 nM; in assay [7] it was 56 nM; in [2], 118 nM; in assay [3], 83 nM; in [12], 369000 nM; in assay [16] it was 101000 nM. Also, the figures for the IC50 in assay [1] and in assay [17] were 21 nM and 30300 nM, respectively. Besides, the inhibition entry in assay [14] and in [18] was “Active” in each case.
In the case of `COc1ccc2c([C@H]3CCc4ccc(Cl)cc43)ncnc2c1OC`, in assay [1], the IC50 amounted to 4.5 nM.
With `COc1cc2ncnc(NC(C)Cc3cc(C)n[nH]3)c2cc1OC` (racemic), the IC50 in [1] stood at 52 nM.
`CCC(CC)Nc1ncnc2c(OC)c(OC)c(OC)cc12`: in [1], the IC50 was found to be 35 nM.
